Among the data in ChEMBL document CHEMBL1146566, “Antioxidant chalcone glycosides and flavanones from Maclura (Chlorophora) tinctoria” (J Nat Prod, 2003) are Activity values, retold here.

The nature of assay [1]: Antioxidant activity assessed as trolox equivalents of ABTS radical scavenging activity by TEAC assay. It counts as functional. In outline:
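ABTS radical cation made from 7 mM ABTS and 2.45 mM potassium persulfate, 12 h dark at room temperature, diluted in PBS pH 7.4 to A734 0.70, equilibrated at 30 °C. Samples in methanol at 0.3–2 mM stock levels, 10 μL plus 1 mL ABTS. % inhibition of A734 versus methanol blank plotted against concentration, in triplicate. TEAC = Trolox concentration equivalent to 1 mM compound; quercetin as reference.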

Assay [2] in a line: Antioxidant activity assessed as autoxidation of linoleic acid by beta-carotene autoxidation assay. It counts as functional. In outline:
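Linoleic acid (20 mg), Tween 20 (200 mg) and β-carotene (2 mg in 10 mL CHCl3) mixed, CHCl3 removed, 50 mL oxygen-saturated water added. Samples oxidised at 50 °C for 3 h, A470 read at intervals. AA = [1 − (A0 − At)/(A00 − A0t)] × 100 versus no-compound control, reported at 60 and 120 min; BHT as control substance.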

Calls of active or inactive are those of the source. No cut-off for these calls is given here.

On to `O=C1C[C@@H](c2ccc(O[C@@H]3O[C@H](CO)[C@@H](O)[C@H](O)[C@H]3O)cc2)Oc2cc(O)cc(O)c21`, for which the Activity in assay [1] turned out to be 0.782 mM. Same read-out and setting: next, `O=c1c(O)c(-c2ccc(O)c(O)c2)oc2cc(O)cc(O)c12`: 2.6 mM. Consider `CC(=O)OC[C@H]1O[C@@H](Oc2ccc(C(=O)/C=C/c3ccc(O)cc3)c(O)c2O)[C@H](OC(=O)/C=C/c2ccc(O)cc2)[C@@H](O)[C@@H]1O`, for which the outcome in assay [2] was Active. In assay [1], the Activity turned out to be 1.71 mM. `CC(=O)O[C@H]1[C@H](Oc2ccc(C(=O)/C=C/c3ccc(O)cc3)c(O)c2O)O[C@H](COC(=O)/C=C/c2ccccc2)[C@@H](O)[C@@H]1O`: the result in assay [2] was Active. Also, the Activity in assay [1] stood at 1.6 mM. Taken in the same sequence, the figures for `O=C(/C=C/c1ccc(O)cc1)O[C@H]1[C@H](Oc2ccc(C(=O)/C=C/c3ccc(O)cc3)c(O)c2O)O[C@H](CO)[C@@H](O)[C@@H]1O` were “Active” and 1.93 mM. For the molecule `O=C1C[C@@H](c2ccc(O)cc2)Oc2cc(O)cc(O)c21`, the Activity in assay [1] turned out to be 0.77 mM. For `O=C1C[C@@H](c2ccc(O)c(O)c2)Oc2cc(O[C@@H]3O[C@H](CO)[C@@H](O)[C@H](O)[C@H]3O)cc(O)c21`, the Activity in assay [1] turned out to be 1.26 mM. Consider `CC(C)=CCc1c(O[C@@H]2O[C@H](CO)[C@@H](O)[C@H](O)[C@H]2O)ccc(C(=O)/C=C/c2ccc(O)cc2)c1O`, for which the result in assay [2] was Active. The Activity in assay [1] came to 2.26 mM.
